In series [1] the target is T1, Hepatocyte growth factor receptor (Homo sapiens, UniProt P08581). The experiment in a line: Inhibition of recombinant c-Met (unknown origin) using poly (Glu, Tyr) 4:1 as substrate incubated for 60 mins by ELISA.
Series [2] can be described thus: AUC (0 to infinity) in Sprague-Dawley rat at 10 mg/kg, po administered as single dose. Format: ADME, organism-based. Set-up: dose 10 mg/kg, route oral, time infinity. Conditions: in vivo.
In series [3] the target is Insulin-like growth factor 1 receptor (Homo sapiens) (UniProt P08069). The experiment in a line: Inhibition of recombinant IGF1R (unknown origin) using poly (Glu, Tyr) 4:1 as substrate at 1000 nM incubated for 60 mins by ELISA relative to control. Summed up: (§1)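 Recombinant tyrosine kinases assayed on wells precoated with poly(Glu,Tyr)4:1 (20 µg/mL). ATP 10 µmol/L in HEPES pH 7.4 buffer with MgCl2, MnCl2, Na3VO4 and DTT; compound in 1% DMSO, 1% DMSO as control. Reaction 60 min at 37 °C. Phosphotyrosine detected with PY99 and HRP anti-mouse, o-phenylenediamine, A490. Inhibition % relative to control; two experiments.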
Chain of Insulin-like growth factor 1 receptor (Homo sapiens) (P08069 31-736 limits assumed): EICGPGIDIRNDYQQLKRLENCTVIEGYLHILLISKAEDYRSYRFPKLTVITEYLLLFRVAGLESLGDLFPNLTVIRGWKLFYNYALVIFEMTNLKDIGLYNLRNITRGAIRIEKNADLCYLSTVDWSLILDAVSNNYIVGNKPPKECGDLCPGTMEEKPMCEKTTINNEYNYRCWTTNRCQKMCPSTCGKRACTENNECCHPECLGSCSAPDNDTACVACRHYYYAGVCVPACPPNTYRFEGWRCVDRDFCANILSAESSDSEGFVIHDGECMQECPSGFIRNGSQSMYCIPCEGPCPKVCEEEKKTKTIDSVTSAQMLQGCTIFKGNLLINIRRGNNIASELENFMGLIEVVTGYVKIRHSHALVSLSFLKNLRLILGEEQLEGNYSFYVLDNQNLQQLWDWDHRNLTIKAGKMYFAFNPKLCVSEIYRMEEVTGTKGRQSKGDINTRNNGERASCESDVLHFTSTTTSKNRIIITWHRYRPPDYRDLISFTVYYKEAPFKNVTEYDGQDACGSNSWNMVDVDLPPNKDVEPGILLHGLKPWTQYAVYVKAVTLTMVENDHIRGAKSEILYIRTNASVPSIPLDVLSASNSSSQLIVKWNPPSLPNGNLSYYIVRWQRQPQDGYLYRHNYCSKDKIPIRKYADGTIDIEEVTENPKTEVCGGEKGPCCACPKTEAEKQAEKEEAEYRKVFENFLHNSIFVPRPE
Chain of Insulin-like growth factor 1 receptor (Homo sapiens) (P08069 741-1367 limits assumed): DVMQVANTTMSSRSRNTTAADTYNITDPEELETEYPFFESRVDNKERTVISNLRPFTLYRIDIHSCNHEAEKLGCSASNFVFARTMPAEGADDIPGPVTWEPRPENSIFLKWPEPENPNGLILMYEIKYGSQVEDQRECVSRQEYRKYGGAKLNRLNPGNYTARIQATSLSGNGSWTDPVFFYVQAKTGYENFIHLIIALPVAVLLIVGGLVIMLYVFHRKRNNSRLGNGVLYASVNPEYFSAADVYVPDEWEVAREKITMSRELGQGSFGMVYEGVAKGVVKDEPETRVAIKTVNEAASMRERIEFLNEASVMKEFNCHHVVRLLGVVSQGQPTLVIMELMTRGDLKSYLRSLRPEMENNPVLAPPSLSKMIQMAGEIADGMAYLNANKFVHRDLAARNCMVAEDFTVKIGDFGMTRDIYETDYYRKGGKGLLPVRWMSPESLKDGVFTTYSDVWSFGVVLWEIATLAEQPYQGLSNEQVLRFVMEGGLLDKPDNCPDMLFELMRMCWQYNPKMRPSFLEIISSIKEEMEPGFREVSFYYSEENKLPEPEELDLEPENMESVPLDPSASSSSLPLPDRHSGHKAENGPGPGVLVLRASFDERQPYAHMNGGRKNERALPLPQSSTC
On the technique in general: In an ELISA, binding on a coated surface is turned into a signal by an enzyme label.

Series [4] deals with Platelet-derived growth factor receptor beta (Homo sapiens) (UniProt P09619). Briefly: Inhibition of recombinant PDGFRbeta (unknown origin) using poly (Glu, Tyr) 4:1 as substrate at 1000 nM incubated for 60 mins by ELISA relative to control. In a few lines:
as §1

Series [5] deals with Receptor tyrosine-protein kinase erbB-2 (Homo sapiens) (UniProt P04626). Briefly: Inhibition of recombinant ERBB2 (unknown origin) using poly (Glu, Tyr) 4:1 as substrate at 1000 nM incubated for 60 mins by ELISA relative to control. Summed up:
as §1

Series [6] addresses T1, Hepatocyte growth factor receptor. Briefly: Inhibition of c-Met phosphorylation at Tyrosine 1234 in human EBC1 cells at 10 nM after 1 hr by Western blot analysis. In kind it is cell-based. Summed up:
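EBC-1 or MKN45 cells treated with compound 1 h at 37 °C without HGF, then lysed in 1× SDS sample buffer. Lysates run on 10% SDS-PAGE and transferred to nitrocellulose. Probed with antibodies to c-Met, phospho-c-Met, phospho-ERK1/2, phospho-AKT, AKT and GAPDH, then HRP secondary. ECL detection.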
Background: A western blot detects proteins with antibodies after separation by electrophoresis.

The target is the same in series [7]. The experiment in a line: Inhibition of c-Met phosphorylation at Tyrosine 1234 in HGF stimulated human U87MG cells at 10 nM after 1 hr by Western blot analysis. In kind it is cell-based. Conditions: U-87MG ATCC. In a few lines: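 U87MG cells serum-starved 24 h, pretreated with compound 1 h at 37 °C, then stimulated with HGF (100 ng/mL) for 15 min. Lysed in 1× SDS sample buffer, resolved by 10% SDS-PAGE and blotted to nitrocellulose. Probed for phospho-c-Met, phospho-ERK1/2, phospho-AKT and totals, with GAPDH as loading control. ECL detection.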

The target of series [8] is TPR/MET fusion protein (Mus musculus) (UniProt P16056+F6ZDS4). Briefly: Inhibition of TPR-MET in mouse BAF3 cells assessed as reduction in ERK phosphorylation at Tyrosine 204 at 10 nM after 1 hr by Western blot analysis. In kind it is cell-based. Summed up:
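BaF3 stably expressing TPR-MET (puromycin-selected), grown with IL-3-conditioned medium. Treated 1 h at 37 °C, lysed in SDS sample buffer. 10% SDS-PAGE and immunoblot for phospho-c-Met, phospho-ERK1/2, phospho-AKT and totals; ECL detection.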

In series [9] the target is Tyrosine-protein kinase receptor UFO (Homo sapiens, UniProt P30530). The experiment in a line: Inhibition of recombinant AXL (unknown origin) using poly (Glu, Tyr) 4:1 as substrate incubated for 60 mins by ELISA.
Chain of Tyrosine-protein kinase receptor UFO (P30530 whole entry): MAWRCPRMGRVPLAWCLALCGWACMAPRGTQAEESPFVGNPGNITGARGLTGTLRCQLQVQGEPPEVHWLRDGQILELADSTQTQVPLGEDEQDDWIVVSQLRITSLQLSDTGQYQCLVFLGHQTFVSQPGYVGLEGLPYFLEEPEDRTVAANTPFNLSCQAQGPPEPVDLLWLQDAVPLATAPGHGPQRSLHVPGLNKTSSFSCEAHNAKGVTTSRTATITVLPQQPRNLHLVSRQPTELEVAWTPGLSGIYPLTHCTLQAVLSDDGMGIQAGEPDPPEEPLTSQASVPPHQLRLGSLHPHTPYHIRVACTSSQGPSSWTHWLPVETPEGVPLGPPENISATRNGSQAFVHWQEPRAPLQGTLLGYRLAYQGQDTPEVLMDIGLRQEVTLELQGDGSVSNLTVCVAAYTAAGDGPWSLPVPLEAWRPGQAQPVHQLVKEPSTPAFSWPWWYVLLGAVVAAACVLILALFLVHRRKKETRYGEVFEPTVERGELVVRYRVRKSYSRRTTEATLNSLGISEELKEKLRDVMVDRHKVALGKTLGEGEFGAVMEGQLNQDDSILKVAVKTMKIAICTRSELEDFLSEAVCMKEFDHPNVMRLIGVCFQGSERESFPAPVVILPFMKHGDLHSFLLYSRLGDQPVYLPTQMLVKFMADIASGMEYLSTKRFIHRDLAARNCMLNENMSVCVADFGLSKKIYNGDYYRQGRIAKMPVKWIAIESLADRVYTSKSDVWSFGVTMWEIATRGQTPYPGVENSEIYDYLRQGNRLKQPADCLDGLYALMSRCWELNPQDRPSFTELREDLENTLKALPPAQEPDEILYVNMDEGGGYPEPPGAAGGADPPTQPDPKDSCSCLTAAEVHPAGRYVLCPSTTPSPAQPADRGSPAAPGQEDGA
Series [10] concerns the target Tyrosine-protein kinase receptor TYRO3 (Homo sapiens, UniProt Q06418). Briefly: Inhibition of recombinant TYRO3 (unknown origin) using poly (Glu, Tyr) 4:1 as substrate incubated for 60 mins by ELISA.
The next series relates to NCI-H292. The experiment in a line: Antiproliferative activity against human NCI-H292 cells after 72 hrs by SRB or MTT assay. In kind it is functional, cell-based. As to conditions: NCI-H292, 72 h. Summed up: (§2)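 Cells seeded, exposed next day to a range of concentrations for 72 h. Growth read by sulforhodamine B or MTT. IC50 from four-parameter concentration-response fit. Each concentration tested at least in triplicate, with at least 2 experiments.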
For orientation: Tetrazolium assays rely on reduction of a dye to a coloured formazan, in cell work by metabolically active cells.

A short description of series [11]: Antiproliferative activity against human BGC823 cells after 72 hrs by SRB or MTT assay. Format: functional, cell-based. Conditions: BGC-823, 72 h. Summed up:
as §2

Series [12] in a line: Antiproliferative activity against human SNU16 cells after 72 hrs by SRB or MTT assay. In kind it is functional, cell-based. Conditions: SNU-16, 72 h. In a few lines:
as §2

Series [13] can be described thus: Antitumor activity against human MKN45 cells xenografted in athymic nude mouse assessed as tumor growth inhibition at 25 mg/kg, po bid for 21 days measured twice a week during compound dosing relative to control. In kind it is functional. Conditions: MKN-45, po, 504 h, read-out: TGI. Summed up:
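Nude mice bearing s.c. tumours. Cells were first grown s.c. to 700–800 mm³, then 1.5 mm³ fragments were transplanted s.c. into the right flank. Mice were randomised at 100–200 mm³ (n=6 treated, n=12 vehicle) and dosed orally twice daily for 21 days. Caliper measurement twice weekly; TV = length×width²/2. TGI taken on the final day versus vehicle; Student's t test.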

Series [14] can be described thus: Selectivity ratio of IC50 for human PANC1 cells to IC50 for human EBC1 cells. As to conditions: panc-1. In kind it is ADME, cell-based. Summed up: (§3)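 Each cell line was seeded in 96-well plates, then exposed the next day to a range of compound concentrations for 72 h. Growth was read by SRB or MTT assay, and IC50 was fitted by a four-parameter concentration-response curve. Each concentration was run at least in triplicate, in at least 2 experiments. BaF3/TPR-Met are murine pre-B BaF3 cells transfected with TPR-MET cDNA and selected in puromycin.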

Series [15] is described as follows: Selectivity ratio of IC50 for human PANC1 cells to IC50 for human MKN45 cells. In kind it is ADME, cell-based. As to conditions: panc-1. In a few lines:
as §3

A short description of series [16]: Selectivity ratio of IC50 for human PANC1 cells to IC50 for mouse BAF3 cells expressing TPR-MET. In kind it is ADME, cell-based. Summed up:
as §3

Series [17] in a line: Selectivity ratio of IC50 for human 786-0 cells to IC50 for human EBC1 cells. In kind it is ADME, cell-based. Summed up:
(§4)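 Both IC50s in each ratio come from one proliferation assay. Cells were seeded and exposed the next day to a range of concentrations for 72 h, then read by SRB or MTT. IC50s were fitted by four-parameter concentration–response, with each concentration at least in triplicate and at least 2 experiments. BaF3/TPR-Met is murine pre-B BaF3 transfected with TPR-MET and puromycin-selected.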

A short description of series [18]: Selectivity ratio of IC50 for human NCI-H1299 cells to IC50 for human MKN45 cells. In kind it is ADME, cell-based. In a few lines:
as §4

Series [19] in a line: Selectivity ratio of IC50 for human NCI-H292 cells to IC50 for human MKN45 cells. Format: ADME, cell-based. In a few lines: as §4
A short description of series [20]: Selectivity ratio of IC50 for human MDA-MB-231 cells to IC50 for mouse BAF3 cells expressing TPR-MET. In kind it is ADME, cell-based. In a few lines: as §4
A short description of series [21]: Selectivity ratio of IC50 for human SPCA4 cells to IC50 for mouse BAF3 cells expressing TPR-MET. In kind it is ADME, cell-based. Conditions: SPCA4 cells versus BAF3 cells expressing TPR-MET.
Series [22] addresses Tyrosine-protein kinase Mer (Homo sapiens) (UniProt Q12866). As to conditions: 1000 nM.

The structures appear in SMILES notation. The source made the active and inactive calls. The calls are words filed in the database; no cut-off is given here. Bounds are passed on as bounds.

T1 sequence (P08581 whole entry): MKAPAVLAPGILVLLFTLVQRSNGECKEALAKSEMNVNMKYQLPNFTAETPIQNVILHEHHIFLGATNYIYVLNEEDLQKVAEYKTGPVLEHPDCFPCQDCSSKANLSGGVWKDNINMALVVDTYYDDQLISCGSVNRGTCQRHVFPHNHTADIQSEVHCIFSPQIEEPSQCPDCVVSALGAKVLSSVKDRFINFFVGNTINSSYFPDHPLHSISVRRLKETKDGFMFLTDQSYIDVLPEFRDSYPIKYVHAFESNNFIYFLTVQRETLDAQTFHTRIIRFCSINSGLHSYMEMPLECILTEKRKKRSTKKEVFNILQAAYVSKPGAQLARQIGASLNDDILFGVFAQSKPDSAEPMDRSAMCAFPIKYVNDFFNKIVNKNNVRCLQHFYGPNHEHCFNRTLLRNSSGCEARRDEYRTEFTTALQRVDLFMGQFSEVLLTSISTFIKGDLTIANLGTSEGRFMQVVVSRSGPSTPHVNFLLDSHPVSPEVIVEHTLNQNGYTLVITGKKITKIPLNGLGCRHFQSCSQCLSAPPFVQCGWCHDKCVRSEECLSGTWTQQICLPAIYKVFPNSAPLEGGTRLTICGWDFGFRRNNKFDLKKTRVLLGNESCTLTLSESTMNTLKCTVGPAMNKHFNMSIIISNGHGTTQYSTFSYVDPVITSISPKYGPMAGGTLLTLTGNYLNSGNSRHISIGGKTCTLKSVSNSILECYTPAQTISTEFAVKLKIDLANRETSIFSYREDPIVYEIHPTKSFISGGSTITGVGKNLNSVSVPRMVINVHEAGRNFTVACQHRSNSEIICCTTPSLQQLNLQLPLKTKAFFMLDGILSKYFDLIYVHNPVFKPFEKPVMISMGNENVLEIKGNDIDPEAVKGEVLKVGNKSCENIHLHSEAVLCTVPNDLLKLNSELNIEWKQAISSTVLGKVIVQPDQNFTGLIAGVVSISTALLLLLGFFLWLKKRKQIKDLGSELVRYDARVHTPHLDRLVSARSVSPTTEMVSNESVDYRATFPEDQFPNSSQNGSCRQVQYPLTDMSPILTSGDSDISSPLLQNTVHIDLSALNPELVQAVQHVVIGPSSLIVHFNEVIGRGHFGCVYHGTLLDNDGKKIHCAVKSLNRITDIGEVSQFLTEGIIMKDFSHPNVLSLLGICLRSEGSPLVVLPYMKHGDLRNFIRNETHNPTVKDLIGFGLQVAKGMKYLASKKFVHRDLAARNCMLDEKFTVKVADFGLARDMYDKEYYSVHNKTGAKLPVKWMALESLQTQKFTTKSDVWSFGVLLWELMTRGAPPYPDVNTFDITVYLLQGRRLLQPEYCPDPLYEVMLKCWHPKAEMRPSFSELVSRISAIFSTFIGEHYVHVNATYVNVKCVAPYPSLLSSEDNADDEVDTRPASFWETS
Chain of Tyrosine-protein kinase receptor TYRO3 (Q06418 whole entry): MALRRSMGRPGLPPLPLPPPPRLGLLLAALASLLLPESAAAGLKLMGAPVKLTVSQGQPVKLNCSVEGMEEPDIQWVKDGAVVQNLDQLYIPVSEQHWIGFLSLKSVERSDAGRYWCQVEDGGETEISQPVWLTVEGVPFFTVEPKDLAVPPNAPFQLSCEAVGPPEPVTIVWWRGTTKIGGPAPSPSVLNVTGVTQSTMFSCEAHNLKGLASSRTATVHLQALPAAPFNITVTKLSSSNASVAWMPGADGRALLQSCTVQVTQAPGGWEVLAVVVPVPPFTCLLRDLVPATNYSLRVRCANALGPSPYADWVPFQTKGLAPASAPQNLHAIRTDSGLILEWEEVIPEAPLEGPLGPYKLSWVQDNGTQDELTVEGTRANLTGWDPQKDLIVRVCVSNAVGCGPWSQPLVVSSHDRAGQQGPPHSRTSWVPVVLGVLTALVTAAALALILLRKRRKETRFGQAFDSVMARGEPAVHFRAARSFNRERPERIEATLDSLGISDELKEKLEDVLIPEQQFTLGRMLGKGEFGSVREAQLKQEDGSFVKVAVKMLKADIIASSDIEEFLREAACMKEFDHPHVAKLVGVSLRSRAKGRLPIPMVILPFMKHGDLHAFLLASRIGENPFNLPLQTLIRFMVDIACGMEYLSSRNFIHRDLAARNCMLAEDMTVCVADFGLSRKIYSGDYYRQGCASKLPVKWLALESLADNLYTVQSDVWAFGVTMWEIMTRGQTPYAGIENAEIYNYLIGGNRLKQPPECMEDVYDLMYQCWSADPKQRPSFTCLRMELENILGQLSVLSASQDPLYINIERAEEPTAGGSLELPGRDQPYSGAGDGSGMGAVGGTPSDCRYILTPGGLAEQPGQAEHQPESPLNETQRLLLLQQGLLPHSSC

As usually defined, the IC50 is the midpoint of a concentration-inhibition curve. A word on the AUC(0-inf): it is total exposure, with the tail of the curve extrapolated. Higher therefore signals high exposure. In general, inhibition refers to the relative decrease from the control value, in per cent. On to `Fc1ccc(-c2cnc3nnc(C(F)(F)c4ccc5ncccc5c4)n3n2)cc1`, for which the half-maximal inhibitory concentration (IC50) is 0.00024 µM in [1]; > 1 µM in series [9]; > 1 µM in series [10]; > 10 µM in the series on NCI-H292; > 10 µM in series [11]; > 10 µM in series [12]. The compound also came in with an area under the curve AUC(0-inf) in [2] of 2380 ng·h/mL. The inhibition in series [3] came to 0.4%; in [4], 19.6%; in series [5], 31.5%; in series [22], 13.5%. Further, the inhibition result in [6], in series [7] and in [8] was “Active” throughout. Further, the inhibition in vivo at 25 mg/kg in [13] is 96.5%. In addition, the “Ratio IC50” value in series [14], in series [15], in series [16], in series [17], in [18] and in [19] was 10000 throughout. Moreover, the Ratio IC50 in series [20] was > 10000. Besides, the selectivity ratio in series [21] is > 10000.
